Source: ChEMBL document CHEMBL4052634, “Covalent inhibitors of LgtC: A blueprint for the discovery of non-substrate-like inhibitors for bacterial glycosyltransferases” (Bioorg Med Chem, 2017)
Activity calls are given as the source filed them. The rule behind the calls is not given here.

Key:
[1] = tested on: Neisseria meningitidis; experiment: Inhibition of Neisseria meningitidis alpha-1,4-galactosyltransferase at 0.1 to 100 uM using lactose as substrate preincubated with compoundfollowed by substrate/UDP-Gal addition measured after 20 min by malachite green dye-based assay
Summary of the method: (§1)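 Enzyme (DTT-activated) with MnCl2 5 mM, CIP 10 U/mL, lysozyme 1 mg/mL, 0.01% Triton, 13 mM HEPES pH 7.0 and inhibitor in DMSO (10% final) pre-incubated 10 min at 30 °C before UDP-Gal (28 µM) plus lactose (2 mM) added; 20 min at 30 °C; UDP read by malachite green at 620 nm versus UDP standard curve, background-corrected; triplicate.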

[2] = tested on: Neisseria meningitidis; experiment: Binding affinity to Neisseria meningitidis alpha-1,4-galactosyltransferase assessed as covalent adduct formation at 100 uM after 20 mins by mass spectrometric analysis; settings: TDE = time-dependent effect
Summary of the method: (§2)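 LgtC stock without DTT activation, diluted in 13 mM HEPES pH 7.0, incubated with inhibitor (100 or 50 µM, added in DMSO; 10% final DMSO) for 20 min at 30 °C; samples injected directly for electrospray MS to detect protein-inhibitor adducts.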

[3] = tested on: Neisseria meningitidis; experiment: Inhibition of Neisseria meningitidis alpha-1,4-galactosyltransferase assessed as consumption of donor UDP-Gal by measuring turnover rate at 0.1 to 100 uM using lactose as substrate in presence of UDP-Gal measured after 20 min by malachite green dye-based assay relative to total amount of UDP-Gal used
Summary of the method: (§3)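 No pre-incubation: DTT-activated LgtC with MnCl2 5 mM, CIP 10 U/mL, egg-white lysozyme 1 mg/mL, 0.01% Triton, 13 mM HEPES pH 7.0, lactose 2 mM, inhibitor in DMSO (10% final); started with UDP-Gal 28 µM, 20 min at 30 °C, 20-50% donor turnover. Malachite green read at 620 nm against a UDP calibration curve, background without acceptor subtracted, % of assay window; triplicate minimum; IC50 from sigmoidal fit.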

[4] = tested on: Neisseria meningitidis; experiment: (§4) Inhibition of Neisseria meningitidis alpha-1,4-galactosyltransferase assessed as consumption of donor UDP-Gal by measuring turnover rate at 0.1 to 100 uM using lactose as substrate preincubated for 10 mins with UDP-Gal followed by lactose addition measured after 20 mins by malachite green dye-based assay relative to total amount of UDP-Gal used
Summary of the method: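 LgtC pre-incubated 10 min at 30 °C with inhibitor (DMSO, 10% final) and UDP-Gal 28 µM in 13 mM HEPES pH 7.0 with MnCl2 5 mM, CIP 10 U/mL, lysozyme 1 mg/mL, 0.01% Triton; lactose 2 mM then added, 20 min at 30 °C; malachite green absorbance at 620 nm converted via UDP calibration; triplicate.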

[5] = tested on: Neisseria meningitidis; experiment: as §4, with “mins” for “mins with UDP-Gal”, “by substrate and UDP-Gal” for “by lactose”, “total” for “total amount of”; summary of the method: as §1
[6] = tested on: Neisseria meningitidis; experiment: as §4, with “preincubated with lactose” for “preincubated”, “mins” for “mins with UDP-Gal”, “by UDP-Gal” for “by lactose”, “total” for “total amount of”
Summary of the method: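 Pre-incubation 10 min at 30 °C of activated LgtC, inhibitor (10% DMSO final) and lactose 2 mM in 13 mM HEPES pH 7.0 with MnCl2 5 mM, CIP 10 U/mL, lysozyme 1 mg/mL, 0.01% Triton; reaction started with UDP-Gal 28 µM, 20 min at 30 °C; malachite green readout at 620 nm against UDP standards; triplicate.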

[7] = Inhibition of Neisseria meningitidis alpha-1,4-galactosyltransferase assessed as enzyme activity using lactose as substrate in presence of UDP-Gal measured after 20 min by malachite green dye-based assay; summary of the method: as §3
[8] = Inhibition of Neisseria meningitidis alpha-1,4-galactosyltransferase assessed as enzyme activity using lactose as substrate preincubated for 5 mins followed by lactose and UDP-Gal addition measured after 20 mins by malachite green dye-based assay
[9] = Inhibition of Neisseria meningitidis alpha-1,4-galactosyltransferase assessed as enzyme activity using lactose as substrate preincubated for 10 mins followed by lactose and UDP-Gal addition measured after 20 mins by malachite green dye-based assay; summary of the method: as §1
[10] = Inhibition of Neisseria meningitidis alpha-1,4-galactosyltransferase assessed as enzyme activity using lactose as substrate preincubated for 20 mins followed by lactose and UDP-Gal addition measured after 20 mins by malachite green dye-based assay
[11] = Inhibition of Neisseria meningitidis alpha-1,4-galactosyltransferase assessed as enzyme activity using lactose as substrate preincubated for 30 mins followed by lactose and UDP-Gal addition measured after 20 mins by malachite green dye-based assay
[12] = Inhibition of Neisseria meningitidis alpha-1,4-galactosyltransferase assessed as enzyme activity using lactose as substrate preincubated for 60 mins followed by lactose and UDP-Gal addition measured after 20 mins by malachite green dye-based assay
[13] = Inhibition of Neisseria meningitidis alpha-1,4-galactosyltransferase assessed as enzyme activity using lactose as substrate preincubated for 180 mins followed by lactose and UDP-Gal addition measured after 20 mins by malachite green dye-based assay
[14] = species on record: Bos taurus; experiment: Inhibition of bovine beta-1,4-galactosyltransferase at 0.1 to 50 uM using UDP as substrate after 20 mins by malachite green dye-based assay
[15] = (§5) Inhibition of Neisseria meningitidis alpha-1,4-galactosyltransferase assessed as enzyme activity using lactose as substrate preincubated for 0 to 30 mins measured after 20 mins in presence of UDP-Gal
[16] = tested on: Neisseria meningitidis; experiment: as §5
[17] = tested on: Neisseria meningitidis; experiment: Inhibition of Neisseria meningitidis alpha-1,4-galactosyltransferase assessed as rate constant for enzyme activity at 0.5 uM using lactose as substrate preincubated with substrate measured after 20 mins in presence of UDP-Gal
Summary of the method: (§6)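 Activity measured at a series of inhibitor concentrations (0.5-200 µM range overall) after pre-incubation with LgtC for 0, 5, 10, 20 and 30 min, using the pre-incubation protocols (lactose 2 mM, UDP-Gal 28 µM, 20 min at 30 °C, malachite green); % of DMSO control plotted semi-logarithmically versus pre-incubation time to give kobs; kobs versus concentration gave Ki and kinact; triplicate.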

[18] = tested on: Neisseria meningitidis; experiment: Inhibition of Neisseria meningitidis alpha-1,4-galactosyltransferase assessed as rate constant for enzyme activity at 4 uM using lactose as substrate preincubated with substrate measured after 20 mins in presence of UDP-Gal; summary of the method: as §6
[19] = tested on: Neisseria meningitidis; experiment: Inhibition of Neisseria meningitidis alpha-1,4-galactosyltransferase assessed as rate constant for enzyme activity at 10 uM using lactose as substrate preincubated with substrate measured after 20 mins in presence of UDP-Gal; summary of the method: as §6
[20] = tested on: Neisseria meningitidis; experiment: Inhibition of Neisseria meningitidis alpha-1,4-galactosyltransferase assessed as rate constant for enzyme activity at 25 uM using lactose as substrate preincubated with substrate measured after 20 mins in presence of UDP-Gal; summary of the method: as §6
[21] = tested on: Neisseria meningitidis; experiment: Inhibition of Neisseria meningitidis alpha-1,4-galactosyltransferase assessed as rate constant for enzyme activity at 50 uM using lactose as substrate preincubated with substrate measured after 20 mins in presence of UDP-Gal; summary of the method: as §6
[22] = tested on: Neisseria meningitidis; experiment: Binding affinity to Neisseria meningitidis alpha-1,4-galactosyltransferase assessed as covalent-enzyme adduct formation at 50 uM after 20 mins by mass spectroscopy; settings: 100 uM, in the assay text read “at 100 uM” for “at 50 uM”; summary of the method: as §2
[23] = tested on: Neisseria meningitidis; experiment: Inhibition of Neisseria meningitidis alpha-1,4-galactosyltransferase assessed as rate constant for enzyme activity at 1.5 uM using lactose as substrate preincubated with substrate measured after 20 mins in presence of UDP-Gal; summary of the method: as §6

O=C1/C(=C\c2cccc(OCc3ccccc3)c2)C(C(F)(F)F)=NN1c1ccccc1
inhibition [1]: inactive
Activity [2]: Tde
inhibition [3]: 29%
inhibition [4]: 29%
inhibition [5]: 25 to 41%
inhibition [6]: 23%
IC50 [7]: > 100 µM
IC50 [8]: > 50 µM
IC50 [9]: > 50 µM
IC50 [10]: 38 µM
IC50 [11]: 17.6 µM
IC50 [12]: 9 µM
IC50 [13]: 6 µM
inhibition [14]: inactive
Ki [15]: 46.3 µM
Kinact [16]: 0.104 min⁻¹
K [17]: 0.002 min⁻¹
K [18]: 0.007 min⁻¹
K [19]: 0.011 min⁻¹
K [20]: 0.033 min⁻¹
K [21]: 0.068 min⁻¹
Activity [22]: Active

COc1ccc(/C=C2\C(=O)N(c3ccccc3)N=C2C(F)(F)F)cc1Br
inhibition [1]: inactive
inhibition [3]: 30%
inhibition [4]: 30%
inhibition [5]: 25%
inhibition [6]: 23%
IC50 [7]: > 50 µM
IC50 [8]: 24 µM
IC50 [9]: 15.8 µM
IC50 [10]: 6.5 µM
IC50 [11]: 3.1 µM
IC50 [12]: 3.1 µM
IC50 [13]: 5.5 µM
inhibition [14]: inactive
Ki [15]: 4.4 µM
Kinact [16]: 0.0535 min⁻¹
K [17]: 0.006 min⁻¹
K [18]: 0.023 min⁻¹
K [19]: 0.039 min⁻¹
K [20]: 0.047 min⁻¹
K [21]: 0.048 min⁻¹
K [23]: 0.017 min⁻¹
